2 compounds from publication PMC4917231 (MedChemComm, 2016) can be followed below.

Structures are written as SMILES. pEC50: −log10 of the molar value.

The test system of data set [1] is Raji Burkitt B-cell lymphoma. Description: 96h MTT assay using Raji Burkitt B-cell lymphoma. Type of data set: cell-based. To be noted: Homo sapiens, Raji cells.
The nature of data set [2]: Tissue distribution study in mice after IP dosing. To be noted: 20 mg/kg IP. Type of data set: in vivo. The essentials:
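Non-tumour-bearing mice received a single IP dose of test compound at 20 mg kg⁻¹, given as a 1 mg ml⁻¹ formulation in 10:10:80 DMSO:Tween80:water. Compound residence in tissues was followed after dosing.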

The compound `CC(C)Cc1nn(C)c(=O)c2c(SCCCO)n(Cc3ccc(NCCCCCNC(=O)[C@@H](N)CCC(N)=O)nc3)cc12` [Compound 12] showed a negative-log EC50 (pEC50) in data set [1] of around 7.00. For the compound `CC(C)Cc1nn(C)c(=O)c2c(SCCCO)n(Cc3ccc(C#CCCCOc4ccc(C[C@H](N)C(=O)O)cc4)c4ccccc34)cc12` [Compound 10], the “detectability in tissues seven days after IP administration” value in data set [2] is “detectable in all tissues”.

One may read the pEC50 as −log10 of the EC50, conventionally taken in molar units. A lower pEC50 goes with a large EC50.
